The record followed here is the array DNA melting data of Ke et al. (doi:10.1101/2024.01.08.574731).

Data set [1] in a line: folding enthalpy; higher = less favourable; fluorescence melt of hairpins on a sequencing array, two-state fit. The note with it: sodium 0.088 M. A digest of the protocol:
(§1)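 Melting temperature and folding enthalpy were obtained by bootstrapped two-state fitting. Fits used Cy3 fluorescence of library hairpins with annealed Cy3 and quencher oligos on a sequenced MiSeq flow cell, imaged in 50 mM Na-HEPES pH 8.0, 25 mM NaCl in 2.5 °C steps up to 60 °C and normalised to pre-quench Cy3 and control constructs. Four replicates were combined by inverse-variance weighting, and fitted temperatures were raised by 9.35 °C to match UV melts.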

Data set [2] can be described thus: melting temperature; fluorescence melt of hairpins on a sequencing array, two-state fit, raised by 9.35 °C to match UV melts. The settings on record: sodium 0.088 M. A digest of the protocol: as §1

Turning to GGGTCCGAAAGGAGCCC ((((((....))).))), the folding enthalpy in data set [1] was -15.6 kcal/mol. The Tm in data set [2] was 68.5 °C.

On to GGGTCCGAAAGGAGTCCC ((((((....)))..))), for which, in data set [1], the folding enthalpy was -19.6 kcal/mol. In addition, in data set [2], the Tm stood at 46.5 °C.

For the sequence GGGTCCTCGAAAGAGCCC (((..(((....)))))), the folding enthalpy in data set [1] is -15.3 kcal/mol. Further, the Tm in data set [2] is 40 °C.

On to GGGTCGGGAAACCGGCTC (.(.(((....))).).), for which the folding enthalpy in data set [1] was -21.1 kcal/mol. Besides, the Tm in data set [2] amounted to 47.9 °C.

As for GGGTCGGGAAACCGGTCC ((..(((....)))..)), the folding enthalpy in data set [1] was -28.5 kcal/mol. For the same sequence, in data set [2], the Tm amounted to 47.2 °C.

In the case of GGGTCTCGAAAGAGCCCC (((.(((....))).))), the folding enthalpy in data set [1] was -37.9 kcal/mol. Further, the Tm in data set [2] came to 57.4 °C.

In the case of GGGTCTGGAAACAGACTC (.(((((....))))).), the folding enthalpy in data set [1] was -21.9 kcal/mol. For the same sequence, the Tm in data set [2] is 52 °C.

As to GGGTCTGGAAACGGACCC (((((.(....).))))), the folding enthalpy in data set [1] is -51.6 kcal/mol. Also, the Tm in data set [2] came out at 59.3 °C.

With GGGTGACGAAAGTCTCCC (((.(((....))).))), the folding enthalpy in data set [1] is -36.2 kcal/mol. Moreover, the Tm in data set [2] stood at 60.3 °C.

On to GGGTGAGCGAAAGCTCCC (((..(((....)))))), for which, in data set [1], the folding enthalpy was -12.6 kcal/mol. The Tm in data set [2] amounted to 49.1 °C.

In the case of GGGTGCCGAAAGGCCCC (((.(((....)))))), the folding enthalpy in data set [1] was -21.8 kcal/mol. Further, the Tm in data set [2] was determined as 67.2 °C.

Turning to GGGTGCCGAAAGGCCCCC (((.(((....))).))), the folding enthalpy in data set [1] was -15.6 kcal/mol. Moreover, the Tm in data set [2] was 66.8 °C.

As to GGGTGCGAAAGCACTCCC ((((((....)))..))), in data set [1], the folding enthalpy was -10.4 kcal/mol. Further, the Tm in data set [2] was found to be 53.5 °C.

As for GGGTGCGAAAGCATGCCC ((((((....)))..))), the folding enthalpy in data set [1] was -15.7 kcal/mol. In addition, the Tm in data set [2] is 49.6 °C.

Take GGGTGCGGAAACACACCC (((((.(....).))))): the folding enthalpy in data set [1] was -37.6 kcal/mol. Also, in data set [2], the Tm is 54.8 °C.

Turning to GGGTGCGGAAACGCACTC (.(((((....))))).), the folding enthalpy in data set [1] was -12 kcal/mol. Besides, in data set [2], the Tm turned out to be 59.4 °C.

Take GGGTGCGGAAACGCGTCC ((..(((....)))..)): the folding enthalpy in data set [1] was -19.7 kcal/mol. The Tm in data set [2] is 50.9 °C.

With GGGTGGGCGAAAGCCCCC (((..(((....)))))), the folding enthalpy in data set [1] was -12 kcal/mol. Moreover, in data set [2], the Tm was found to be 54.5 °C.

For GGGTGGGGAAACCCATCC ((.((((....)))).)), in data set [1], the folding enthalpy was -34.7 kcal/mol. Also, the Tm in data set [2] was found to be 54.2 °C.

For GGGTGTCCGAAAGGACCC (((..(((....)))))), the folding enthalpy in data set [1] is -14 kcal/mol. In data set [2], the Tm amounted to 55 °C.

With GGGTGTGGAAACACGCCC (((.(((....))).))), the folding enthalpy in data set [1] is -39.6 kcal/mol. Moreover, the Tm in data set [2] was 62.5 °C.

Consider GGGTGTGGAAACGCACCC (((((.(....).))))), for which the folding enthalpy in data set [1] was -45.2 kcal/mol. Further, the Tm in data set [2] turned out to be 60 °C.

Take GGGTTAGGAAACTAATCC ((.((((....)))).)): in data set [1], the folding enthalpy is -35.1 kcal/mol. In addition, the Tm in data set [2] came to 42.7 °C.

Turning to GGGTTCCCGAAAGGGCCC (((..(((....)))))), the folding enthalpy in data set [1] is -18.6 kcal/mol. Besides, the Tm in data set [2] turned out to be 47.7 °C.

Consider GGGTTCCGAAAGGACCCC (((.(((....))).))), for which the folding enthalpy in data set [1] is -39.5 kcal/mol. Besides, the Tm in data set [2] was found to be 58.1 °C.

For GGGTTCCGAAAGGAGCCC (((.(((....))).))), the folding enthalpy in data set [1] was -39.8 kcal/mol. Besides, in data set [2], the Tm was found to be 67.1 °C.

For GGGTTCGAAAGAAACCCC ((((((....)))..))), in data set [1], the folding enthalpy was -18.5 kcal/mol. Further, in data set [2], the Tm is 52.5 °C.

Turning to GGGTTCGAAAGAAGTCCC ((((((....)))..))), the folding enthalpy in data set [1] was -20.2 kcal/mol. Further, the Tm in data set [2] came to 32.7 °C.

Consider GGGTTCGAAAGAATACCC ((((((....)))..))), for which, in data set [1], the folding enthalpy is -24.9 kcal/mol. Moreover, in data set [2], the Tm was 40.5 °C.

As for GGGTTCGAAAGAATCCC ((((((....))).))), the folding enthalpy in data set [1] is -29 kcal/mol. Further, the Tm in data set [2] amounted to 52 °C.
